Experiment [1] deals with Voltage-gated potassium channel, KQT; KCNQ2(Kv7.2)/KCNQ3(Kv7.3) (Homo sapiens, UniProt O43525+O43526). Nature of the experiment: Activation of KCNQ2/KCNQ3 expressed in CHO cells by isotopic efflux assay. It is filed as cell-based. Put shortly:
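86Rb+ flux in K+-channel-expressing cells loaded by culture in 86RbCl, then washed in EBSS. Preincubated with drug (0.01-30 μM in EBSS), then efflux stimulated by submaximal KCl (generally 7-20 mM) with drug still present. Supernatant and SDS lysate counted by Cherenkov. Percent efflux normalized to high-KCl (generally 30-135 mM) maximum. EC50 from eight-point half-log curves; mean of 2-4 determinations ± SEM.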

Experiment [2] concerns Mus musculus. Nature of the experiment: Anticonvulsant activity against maximal electroshock-induced seizures in CD1 mouse model at 30 mg/kg, po treated 30 mins before electroshock application. It counts as functional, organism-based. Set-up: dose 30 mg/kg. Put shortly: (§1)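 Male CD-1 mice dosed po (10 mL/kg in 5% DMSO/95% of 0.5% HPMC/1% Tween 80) 30 min before corneal electroshock at 50 mA for 0.2 s, with 1% proparacaine in each eye. Latency to hindlimb extension recorded to 0.1 s. No extension within 6 s scored as protected (latency 6 s). Reported as protected/tested (8 per group), or EC50 derived from latency scores.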
(In general: In the maximal electroshock model the usual endpoint is tonic extension of the hind limbs.)

Experiment [3] concerns Mus musculus. Nature of the experiment: Anticonvulsant activity against maximal electroshock-induced seizures in CD1 mouse model at 20 mg/kg, po treated 30 mins before electroshock application. Set-up: dose 20 mg/kg. It is filed as functional, organism-based. Put shortly: as §1
Experiment [4] relates to Mus musculus. Nature of the experiment: Anticonvulsant activity against maximal electroshock-induced seizures in CD1 mouse model at 10 mg/kg, po treated 30 mins before electroshock application. Set-up: dose 10 mg/kg. It is filed as functional, organism-based. The method in brief: as §1
Experiment [5] deals with Mus musculus. Nature of the experiment: Anticonvulsant activity against maximal electroshock-induced seizures in CD1 mouse model at 30 mg/kg, ip treated 15 mins before electroshock application. Details: dose 30 mg/kg. It is filed as functional, organism-based. The method in brief: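 Male CD-1 mice dosed ip at 30 mg/kg (10 mL/kg in 5% DMSO/95% of 0.5% HPMC/1% Tween 80) 15 min before corneal electroshock (50 mA, 0.2 s, 1% proparacaine in eyes). Hindlimb extension latency measured; no extension by 6 s counted as protected. Reported as protected/tested out of 8 mice.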

Experiment [6] relates to Rattus norvegicus. Nature of the experiment: Antinociceptive activity in formalin-treated Sprague-Dawley rat model assessed as reduction in hind paw flinches at 17 mg/kg, po measured during 11 to 60 mins of phase 2 flinches. Set-up: scale not given: the % may be the effect or the level left. It is filed as functional. Put shortly: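 Male Sprague-Dawley rats dosed po in 0.5% methylcellulose 1 h before assay. A 0.5 g metal band was glued to the right hind paw 1 h beforehand. 2.5% formalin (50 μL) was injected sc into the dorsal right hind paw. An electromagnetic detector counted flinches for 60 min; phase II is 11-60 min post-injection.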

Experiment [7] has as its system Rattus norvegicus. Nature of the experiment: Analgesic activity in Sprague-Dawley rat assessed as reduction of spinal nerve ligation-induced allodynia score at 10 mg/kg, po. It counts as functional. Set-up: scale not given: the % may be the effect or the level left. The method in brief:
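Male Sprague-Dawley rats; L5 spinal nerve tightly ligated with 4.0 silk distal to the DRG under halothane, then 2-3 weeks recovery. Dosed po in 0.5% methylcellulose. Von Frey tactile withdrawal thresholds measured on a wire mesh floor, top threshold 15 g. Baseline taken just before dosing; testing at 1 and 2 h post-dose.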

Experiment [8] deals with Rattus norvegicus. Nature of the experiment: Anticonvulsant activity in po dosed Sprague-Dawley rat assessed as inhibition of pentylenetetrazole-induced seizure treated 30 mins before PTZ challenge. It counts as functional, organism-based. The method in brief: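 Male Sprague-Dawley rats received compound po in 0.5% methylcellulose (1 mL/kg) 30 min before PTZ 85 mg/kg sc. Latency to tonic-clonic seizure timed from PTZ injection. No seizure within 15 min scored as protected (latency 15 min). EC50 derived from latency scores.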

For experiment [9], the system named is Rattus norvegicus. Nature of the experiment: Analgesic activity in Sprague-Dawley rat assessed as reduction of spinal nerve ligation-induced allodynia score at 100 mg/kg, iv. It counts as functional. Set-up: scale not given: the % may be the effect or the level left. Put shortly:
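L5 spinal nerve ligation (4.0 silk, distal to DRG, halothane anesthesia) in male Sprague-Dawley rats, with 2-3 weeks recovery. Tactile allodynia read as von Frey paw withdrawal threshold on a wire mesh floor, capped at 15 g. Baseline measured right before dosing; behaviour tested 1 and 2 h after administration.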

Experiment [10] deals with Rattus norvegicus. Nature of the experiment: Antinociceptive activity in formalin-treated Sprague-Dawley rat model assessed as reduction in hind paw flinches at 100 mg/kg, iv measured during 11 to 60 mins of phase 2 flinches. It is filed as functional. Details: scale not given: the % may be the effect or the level left. The method in brief: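 Formalin test in male Sprague-Dawley rats fitted with a 0.5 g metal band on the right hind paw. Rats received 50 μL of 2.5% formalin sc into the dorsal right hind paw and were placed unrestrained over an electromagnetic detector. Flinches were counted for 60 min, with phase II defined as 11-60 min.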

Calls of active or inactive are those of the source. Bounds are passed on as bounds.

We go through 28 compounds from ChEMBL document CHEMBL1157731, “Novel KCNQ2/Q3 agonists as potential therapeutics for epilepsy and neuropathic pain” (J Med Chem, 2010).

Chain of Voltage-gated potassium channel, KQT; KCNQ2(Kv7.2)/KCNQ3(Kv7.3) (O43526 whole entry): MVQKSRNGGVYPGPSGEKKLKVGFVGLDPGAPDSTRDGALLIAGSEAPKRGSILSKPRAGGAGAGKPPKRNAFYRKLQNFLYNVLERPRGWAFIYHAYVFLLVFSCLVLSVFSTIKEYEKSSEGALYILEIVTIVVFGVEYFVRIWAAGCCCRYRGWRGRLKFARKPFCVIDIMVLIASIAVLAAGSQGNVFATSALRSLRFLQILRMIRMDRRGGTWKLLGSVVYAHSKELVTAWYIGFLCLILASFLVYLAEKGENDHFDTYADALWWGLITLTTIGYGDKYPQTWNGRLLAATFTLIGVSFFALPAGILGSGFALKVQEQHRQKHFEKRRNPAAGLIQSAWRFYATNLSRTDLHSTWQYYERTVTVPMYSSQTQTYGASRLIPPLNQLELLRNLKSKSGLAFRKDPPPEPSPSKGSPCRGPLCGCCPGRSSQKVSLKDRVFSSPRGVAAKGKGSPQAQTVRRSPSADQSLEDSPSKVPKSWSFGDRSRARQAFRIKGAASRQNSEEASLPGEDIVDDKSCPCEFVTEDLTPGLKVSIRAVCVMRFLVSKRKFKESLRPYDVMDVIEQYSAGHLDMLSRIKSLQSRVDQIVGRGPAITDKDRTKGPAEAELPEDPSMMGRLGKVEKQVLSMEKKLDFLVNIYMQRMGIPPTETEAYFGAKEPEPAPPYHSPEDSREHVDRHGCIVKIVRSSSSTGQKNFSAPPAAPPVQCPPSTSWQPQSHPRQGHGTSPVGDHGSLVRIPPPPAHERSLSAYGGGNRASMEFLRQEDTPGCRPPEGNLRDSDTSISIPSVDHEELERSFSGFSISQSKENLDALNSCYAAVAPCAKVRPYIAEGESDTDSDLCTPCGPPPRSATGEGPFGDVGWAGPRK
Chain of Voltage-gated potassium channel, KQT; KCNQ2(Kv7.2)/KCNQ3(Kv7.3) (O43525 whole entry): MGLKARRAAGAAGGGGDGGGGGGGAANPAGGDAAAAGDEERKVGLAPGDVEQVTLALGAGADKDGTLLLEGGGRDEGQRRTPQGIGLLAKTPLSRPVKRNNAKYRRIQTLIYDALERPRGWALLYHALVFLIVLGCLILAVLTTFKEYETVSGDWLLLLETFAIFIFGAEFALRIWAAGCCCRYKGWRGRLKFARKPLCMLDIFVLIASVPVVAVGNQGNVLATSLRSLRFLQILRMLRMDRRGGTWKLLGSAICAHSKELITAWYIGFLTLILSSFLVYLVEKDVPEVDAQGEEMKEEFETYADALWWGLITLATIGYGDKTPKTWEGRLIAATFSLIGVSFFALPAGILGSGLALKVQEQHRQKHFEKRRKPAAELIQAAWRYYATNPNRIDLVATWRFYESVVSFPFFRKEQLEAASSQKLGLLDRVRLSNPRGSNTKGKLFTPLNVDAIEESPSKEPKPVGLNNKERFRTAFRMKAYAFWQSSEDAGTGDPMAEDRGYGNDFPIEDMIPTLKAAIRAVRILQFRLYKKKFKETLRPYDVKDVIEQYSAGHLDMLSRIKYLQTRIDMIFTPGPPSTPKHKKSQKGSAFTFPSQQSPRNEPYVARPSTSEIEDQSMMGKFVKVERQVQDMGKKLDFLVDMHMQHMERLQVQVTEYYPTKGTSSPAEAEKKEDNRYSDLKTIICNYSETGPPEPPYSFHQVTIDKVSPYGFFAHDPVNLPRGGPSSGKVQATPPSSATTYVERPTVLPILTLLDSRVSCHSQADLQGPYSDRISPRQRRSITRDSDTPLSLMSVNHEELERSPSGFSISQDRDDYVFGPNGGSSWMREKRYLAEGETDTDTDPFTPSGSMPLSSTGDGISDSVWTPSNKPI

Consider `CCn1/c(=N/NC(=O)C23CC4CC(CC(C4)C2)C3)sc2ccccc21`, for which the EC50 in experiment [1] was 570 nM. On the same count and under the same terms, then `CC(=O)N/N=c1\sc2cc(OC(F)(F)F)ccc2n1C`, with above 10000 nM; and `Cn1/c(=N/NC(=O)C2CCCO2)sc2cc(OC(F)(F)F)ccc21` (centres undefined), with 5570 nM; and `Cn1/c(=N/NC(=O)c2cccc(F)c2)sc2cc(OC(F)(F)F)ccc21`, with 100 nM.

Consider `Cn1/c(=N/NC(=O)C23CC4CC(CC(C4)C2)C3)sc2cc(F)cc(F)c21`, for which, in [1], the EC50 is 160 nM. As for `Cn1/c(=N/NC(=O)C23CC4CC(CC(C4)C2)C3)sc2ccc(C(F)(F)F)cc21`, in experiment [2], the result was inactive. In experiment [1], this compound showed an EC50 of 53 nM. Turning to `Cn1/c(=N/NC(=O)C2CCCC2)sc2cc(OC(F)(F)F)ccc21`, the result in experiment [3] was inactive. The same compound registered an EC50 in experiment [1] of 62 nM. Compound `Cn1/c(=N/NC(=O)C2CCCCC2)sc2cc(OC(F)(F)F)ccc21` yielded an EC50 in experiment [1] of 28 nM. With `Cn1/c(=N/NC(=O)OC(C)(C)C)sc2cc(OC(F)(F)F)ccc21`, the outcome in experiment [4] was Active. In addition, the EC50 in experiment [1] was 23 nM. For `Cn1/c(=N/NC(=O)C23CC4CC(CC(C4)C2)C3)sc2cc(OC(F)(F)F)ccc21`, in experiment [5], the result was Active. For the same compound, in [1], the EC50 turned out to be 25 nM. `Cn1/c(=N/NC(=O)C2CCOC2)sc2cc(OC(F)(F)F)ccc21` (centres undefined) displayed an EC50 in experiment [1] of 6730 nM.

`Cn1/c(=N/NC(=O)C23CC4CC(CC(C4)C2)C3)oc2ccccc21` displayed an EC50 in experiment [1] of 2700 nM. For `Cn1/c(=N/NC(=O)C23CC4CC(CC(C4)C2)C3)sc2cc(F)c(F)cc21`, the EC50 in [1] is 21 nM. Turning to `CCOC(=O)Nc1ccc(NCc2ccc(F)cc2)cc1N` [EZOGABINE], the Activity turned out to be 49% in experiment [6] and 0% in experiment [7]. Turning to `Cn1/c(=N/NC(=O)C(C)(C)C)sc2cc(OC(F)(F)F)ccc21`, the EC50 is 3.8 mg/kg in experiment [8] and 710 nM in experiment [1]. Besides, the result in [4] was inactive.

Compound `Cn1/c(=N/NC(=O)C23CC4CC(CC(C4)C2)C3)sc2cccc(C(F)(F)F)c21` yielded an EC50 in experiment [1] of 91 nM. In the case of `Cn1/c(=N/NC(=O)OC2CCCC2)sc2cc(OC(F)(F)F)ccc21`, the EC50 in experiment [1] was 29 nM. As to `Cn1/c(=N/NC(=O)C23CC4CC(CC(C4)C2)C3)sc2cccc(F)c21`, the EC50 in [1] was 380 nM. As to `CN(/N=c1\sc2ccccc2n1C)C(=O)C12CC3CC(CC(C3)C1)C2`, the EC50 in [1] was above 10000 nM. In experiment [1], `Cn1/c(=N/NC(=O)C23CC4CC(CC(C4)C2)C3)sc2c(C(F)(F)F)cccc21` came in with an EC50 of 2080 nM.

Compound `Cn1/c(=N/NC(=O)c2ccccc2)sc2cc(OC(F)(F)F)ccc21` returned an EC50 in [1] of 260 nM. As to `Cn1/c(=N/NC(=O)C23CC4CC(CC(C4)C2)C3)sc2cc(C(F)(F)F)ccc21`, the result in experiment [2] was inactive. In addition, the EC50 in experiment [1] turned out to be 160 nM. The like results for `Cn1/c(=N/NC(=O)C23CC4CC(CC(C4)C2)C3)sc2cc(F)ccc21` were, in that order, “inactive” and 28 nM. Turning to `Cn1/c(=N/NC(=O)C23CC4CC(CC(C4)C2)C3)sc2ccccc21`, the EC50 in [1] amounted to 27 nM.

With `Cn1/c(=N/NC(=O)C23CC4CC(CC(C4)C2)C3)sc2c(F)cccc21`, the outcome in experiment [3] was inactive. In experiment [1], the EC50 came to 98 nM. In experiment [1], `Cn1/c(=N/NC(=O)c2ccco2)sc2cc(OC(F)(F)F)ccc21` returned an EC50 of 500 nM. As for `NCC1(CC(=O)O)CCCCC1` [GABAPENTIN], the values for the Activity in experiment [9] and in [10] were 70% and 61%, respectively. As to `Cn1/c(=N/NC(=O)c2ccc(F)cc2)sc2cc(OC(F)(F)F)ccc21`, the EC50 in [1] came out at 44 nM.
